From PMC5116011 (The Journal of antibiotics, 2016)
In brackets after ≈: the same amount, converted by molar mass. Where two headings read alike, the source gives them in different places.

Columns and labels:
P. aeruginosa PA01 = experiment: MIC, microbroth dilution in Mueller-Hinton broth; assay type: cell-based, Pseudomonas aeruginosa; conditions: for MIC PA MH+BP/CCCP / MIC PA +: P. aeruginosa PA01; for MIC PA MH+BP/CCCP: MH broth with 30 µg/ml 2,2′-bipyridyl and 50 µg/ml CCCP; for MIC PA +: with clavulanic acid (6µg/ml); for MIC: Pseudomonas aeruginosa
E. faecalis ATCC33186 = experiment: MIC, microbroth dilution in Mueller-Hinton broth; assay type: cell-based; conditions: Enterococcus faecalis, ATCC33186, read-out: MIC EF
Outline: (§1)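 CLSI broth microdilution in cation-adjusted Mueller-Hinton broth. Inocula were grown from MH agar colonies in MH broth, with a final inoculum of 10^5 CFU/ml. Test compound final range was 200–0.2 µg/ml, incubated 37°C for 18–20 h. MIC was the lowest concentration preventing visible growth. Runs were at least duplicate, and the mean MIC was reported.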

[1] = Relative binding affinity; assay type: physicochemical
Outline: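 Chelator:Fe(III) stoichiometry was found by the continuous variation method. The apparent iron constant came from the drop in 460 nm absorbance of the preformed test compound–Fe(III) complex as EDTA concentration was raised. pM was calculated as –log free [Fe3+].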

S. pneumoniae R6 = experiment: MIC, microbroth dilution in Mueller-Hinton broth; assay type: cell-based; conditions: Streptococcus pneumoniae, R6, read-out: MIC SP
Outline: as §1

S. pyogenes ATCC700294 = experiment: MIC, microbroth dilution in Mueller-Hinton broth; assay type: cell-based; conditions: Streptococcus pyogenes, ATCC700294, read-out: MIC SPy
Outline: as §1

[2] = tested on: S. aureus -ATCC29213 (MSSA); experiment: MIC, microbroth dilution in Mueller-Hinton broth; assay type: cell-based; conditions: Staphylococcus aureus, read-out: MIC MSSA
Outline: as §1

B. subtilis ATCC23857 = experiment: MIC, microbroth dilution in Mueller-Hinton broth; assay type: cell-based; conditions: Bacillus subtilis, ATCC23857, read-out: MIC BS
Outline: as §1

B. anthracis sterne = experiment: microbe, parasite or virus in culture; assay type: cell-based; conditions: Bacillus anthracis, read-out: MIC BA
S. aureus NRS 70 (MRSA) = experiment: MIC, microbroth dilution in Mueller-Hinton broth; assay type: cell-based; conditions: Staphylococcus aureus, MRSA|NRS70, read-out: MIC MRSA
Outline: as §1

E. coli BW25113 = experiment: MIC, microbroth dilution in Mueller-Hinton broth; assay type: cell-based, Escherichia coli; conditions: for MIC EC MH+BP/CCCP / MIC EC +: E. coli BW25113; for MIC EC MH+BP/CCCP: MH broth with 30 µg/ml 2,2′-bipyridyl and 50 µg/ml CCCP; for MIC EC +: with clavulanic acid (6µg/ml); for MIC: Escherichia coli, BW25113, read-out: MIC EC, E. coli BW25113, Mueller-Hinton broth (Table 2)
P. vulgaris ATCC 33420 = experiment: MIC, microbroth dilution in Mueller-Hinton broth; assay type: cell-based; conditions: Proteus vulgaris, ATCC33420, read-out: MIC PV
[3] = tested on: E. coli ATCC 35218 (Low-level TEM-1); experiment: MIC with and without clavulanic acid; assay type: cell-based; conditions: for MIC ATCC 35218 (Low-level TEM-1) + CLV: with clavulanic acid (6 µg/ml)
Outline: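 Mueller-Hinton broth microdilution per CLSI, run in parallel without and with the β-lactamase inhibitor clavulanic acid (6 µg/ml). MH-broth-grown inoculum was at 10^5 CFU/ml final, with test compound at 200–0.2 µg/ml final. Incubation was 37°C, 18–20 h, and the visible-growth endpoint was read. At least duplicate determinations; the mean MIC was reported.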

[4] = tested on: E. coli BW25113 ΔtolC derivative JW5503-1; experiment: MIC, microbroth dilution in Mueller-Hinton broth; assay type: cell-based, Escherichia coli; conditions: for MIC: Escherichia coli
[5] = tested on: E. coli BW25113 ΔampC derivative JW4111-2; assay type: cell-based, Escherichia coli; conditions: for MIC: Escherichia coli, BW25113, read-out: MIC ECΔampC −
P. mirabilis ATCC 25933 = experiment: MIC, microbroth dilution in Mueller-Hinton broth; assay type: cell-based; conditions: Proteus mirabilis, ATCC25933, read-out: MIC PM
[6] = cited from earlier work
[7] = BW25113, read-out: MIC ECΔtolC MH
[8] = BW25113, read-out: MIC ECΔtolC MH+BP

| Compound | MIC PA MH+BP/CCCP (P. aeruginosa PA01) [µg/mL] | MIC PA + (P. aeruginosa PA01) [µg/mL] | MIC (P. aeruginosa PA01; PA01, read-out: MIC PA) [µg/mL] | MIC (P. aeruginosa PA01; PA01, read-out: MIC PA MH) [µg/mL] | MIC (P. aeruginosa PA01; PA01, read-out: MIC PA MH+BP) [µg/mL] | MIC (P. aeruginosa PA01; PA01, read-out: MIC PA MH+CCCP) [µg/mL] | MIC (E. faecalis ATCC33186) [µg/mL] | MIC (S. pneumoniae R6) [µg/mL] | MIC (S. pyogenes ATCC700294) [µg/mL] | MIC [2] [µg/mL] | MIC (B. subtilis ATCC23857) [µg/mL] | MIC (B. anthracis sterne) [µg/mL] | MIC (S. aureus NRS 70 (MRSA)) [µg/mL] | MIC EC MH+BP/CCCP (E. coli BW25113) [µg/mL] | MIC EC + (E. coli BW25113) [µg/mL] | MIC (E. coli BW25113) [µg/mL] | MIC (P. vulgaris ATCC 33420) [µg/mL] | MIC ATCC 35218 (Low-level TEM-1) + CLV [3] [µg/mL] | MIC ([4]; BW25113, read-out: MIC ECΔtolC) [µg/mL] | MIC [4, 7] [µg/mL] | further results |
| --- | --- | --- | --- | --- | --- | --- | --- | --- | --- | --- | --- | --- | --- | --- | --- | --- | --- | --- | --- | --- | --- |
| CC1(C)SC2C(NC(=O)C(NC(=O)C3=C(O)C(Cc4ccsc4)NC3=O)c3ccccc3)C(=O)N2C1C(=O)O (centres unmarked) [Compound 2916] | 6.25 (≈ 11 µM) | 6.25 | 25 (≈ 43.8 µM) | 25 (≈ 43.8 µM) | 25 (≈ 43.8 µM) | 12.5 (≈ 21.9 µM) | 25 (≈ 43.8 µM) | < 0.2 | 0.39 (≈ 0.683 µM) | < 0.2 | 1.56 (≈ 2.73 µM) | 1.56 (≈ 2.73 µM) | 50 (≈ 87.6 µM) | 12.5 (≈ 21.9 µM) | 12.5 | 50 (≈ 87.6 µM) | 6.25 (≈ 11 µM) | 25 | 1.56 (≈ 2.73 µM) | 1.56 (≈ 2.73 µM) | pM (–log [Fe^3+]) ([1]; 10^−5 M total iron chelator and 10^−6 M total Fe^3+ at pH 7.4): 20.3; apparent binding constant (Kd, app) for iron (III) ([1]; EDTA competition, MeOH:Tris buffer, pH 7.4 (98:2), 3:1 complex): 0.55 × 10^−29 M^3; MIC [4, 8]: 1.56 µg/mL (≈ 2.73 µM); MIC ECΔtolC MH+BP/CCCP [4]: 0.78 µg/mL (≈ 1.37 µM); MIC ECΔtolC MH+CCCP [4]: 0.78 µg/mL (≈ 1.37 µM); MIC [5]: 6.25 µg/mL (≈ 11 µM); MIC ECΔampC + [5]: 3.13 µg/mL; MIC (P. mirabilis ATCC 25933): 6.25 µg/mL (≈ 11 µM) |
| CC1(C)SC2C(NC(=O)C(NC(=O)C3=C(O)C(Cc4ccccc4)NC3=O)c3ccccc3)C(=O)N2C1C(=O)O (centres unmarked) [Compound 2781] | 1.56 (≈ 2.76 µM) | 3.13 | 12.5 (≈ 22.1 µM) | 12.5 (≈ 22.1 µM) | 6.25 (≈ 11.1 µM) | 3.13 (≈ 5.54 µM) | 25 (≈ 44.3 µM) | < 0.2 | 0.39 (≈ 0.691 µM) | < 0.2 | 0.78 (≈ 1.38 µM) | 3.13 (≈ 5.54 µM) | 25 (≈ 44.3 µM) | 3.13 (≈ 5.54 µM) | 6.25 | 100 (≈ 177 µM) | 6.25 (≈ 11.1 µM) | 25 | 3.13 (≈ 5.54 µM) | 3.13 (≈ 5.54 µM) | MIC (P. aeruginosa PA01; PA01, read-out: MIC PA −): 12.5 µg/mL (≈ 22.1 µM); MIC ([3]; Escherichia coli, ATCC35218, read-out: MIC ATCC 35218 (Low-level TEM-1) - CLV): > 200 µg/mL; MIC [4, 8]: 3.13 µg/mL (≈ 5.54 µM); MIC ECΔtolC MH+BP/CCCP [4]: 1.56 µg/mL (≈ 2.76 µM); MIC ECΔtolC MH+CCCP [4]: 1.56 µg/mL (≈ 2.76 µM); MIC [5]: 6.25 µg/mL (≈ 11.1 µM); MIC ECΔampC + [5]: 3.13 µg/mL; MIC (P. mirabilis ATCC 25933): 3.13 µg/mL (≈ 5.54 µM) |
| CN1[C@@H]([C@H]2CSC(c3ccccc3O)=N2)SC[C@H]1C(=O)O [pyochelin] |  |  |  |  |  |  |  |  |  |  |  |  |  |  |  |  |  |  |  |  | pM ([6]; pyochelin, ref [43], [44]): 6; Kd ([6]; read-out: Kd for iron, pyochelin, ref [43], [44]): 10 µM |
| pyoverdin |  |  |  |  |  |  |  |  |  |  |  |  |  |  |  |  |  |  |  |  | pM ([6]; P. aeruginosa pyoverdin, ref [45], [46]): 27 |
| O=C(N[C@H]1COC(=O)[C@@H](NC(=O)c2cccc(O)c2O)COC(=O)[C@@H](NC(=O)c2cccc(O)c2O)COC1=O)c1cccc(O)c1O [enterobactin] |  |  |  |  |  |  |  |  |  |  |  |  |  |  |  |  |  |  |  |  | pM ([6]; E. coli enterobactin, ref [42]): 35.6 |
| CC1(C)SC2C(NC(=O)C(NC(=O)C3=C(O)C(Cc4ccc(F)cc4)NC3=O)c3ccccc3)C(=O)N2C1C(=O)O (centres unmarked) [Compound 2782] | 12.5 (≈ 21.5 µM) | 12.5 | 25 (≈ 42.9 µM) | 25 (≈ 42.9 µM) | 25 (≈ 42.9 µM) | 12.5 (≈ 21.5 µM) | 6.25 (≈ 10.7 µM) | 0.39 (≈ 0.669 µM) | 0.78 (≈ 1.34 µM) | 0.39 (≈ 0.669 µM) | 1.56 (≈ 2.68 µM) | 3.13 (≈ 5.37 µM) | 12.5 (≈ 21.5 µM) | 3.13 (≈ 5.37 µM) | 3.13 | 25 (≈ 42.9 µM) | 12.5 (≈ 21.5 µM) | 25 | 1.56 (≈ 2.68 µM) | 1.56 (≈ 2.68 µM) | MIC [4, 8]: 3.13 µg/mL (≈ 5.37 µM); MIC ECΔtolC MH+BP/CCCP [4]: 1.56 µg/mL (≈ 2.68 µM); MIC ECΔtolC MH+CCCP [4]: 1.56 µg/mL (≈ 2.68 µM); MIC [5]: 6.25 µg/mL (≈ 10.7 µM); MIC ECΔampC + [5]: 3.13 µg/mL; MIC (P. mirabilis ATCC 25933): 12.5 µg/mL (≈ 21.5 µM) |
